Measurements from the RNAGym collection of RNA variant scans (doi:10.1126/science.aae0568).
This sample holds only a part of the variants without activity.

B1: tRNA (parent)
chain: GUUCCGUUGGCGUAAUGGUAACGCGUCUCCCUCCUAAGGAGAAGACUGCGGGUUCGAGUCCCGUACGGAACG

Variants of: B1
Assay: yeast fitness relative to wild type (ratio to wild type); higher = fitter; tRNA-Arg(CCU), competitive growth, 37 C, YPD
In short: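 A pool of Saccharomyces cerevisiae strains, each with a tRNA-Arg(CCU) gene variant at the native genomic locus, was competed in YPD at 37°C for 24 hours across six parallel replicates. The variants had been chemically synthesised at a 3% per-site mutation rate over 69 sites, and gene amplicons before and after competition were read by 100-nucleotide paired-end sequencing. Darwinian fitness relative to wild type rested on changes in genotype frequencies. Genotypes required ≥ 100 starting reads, and estimates < 0.5 were set to 0.5.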

Row | Variant | yeast fitness
1 | GUUCCGUUGGCGUAAUGGUAACGCGUCUUCAUCCUAAGGCGAAGACUGCGGAUUCGAGUCACGUACGGAACG | ≤ 0.5
2 | GUUCCGUUGGCGUAAUGGUAACGCGUCUUUCUCCUAAGGAGAUGACUGCGGGUUCGAGUCCCGUUCGGAACG | 0.588
3 | GUUCCGUUGGCGUAAUGGUAACGCGUCUUCUUCCUAAGGAGAAGACUGCGGGUGCGAGUCCCGUACGCAACG | ≤ 0.5
4 | GUUCCGUUGGCGUAAUGGUAACGCGUCUUCUUCCUAAGGAGAAGACUGCGGGUGCGAGUCCCGUACGAAACG | ≤ 0.5
5 | GUUCCGUUGGCGUAAUGGUAACGCGUCUUACUCCUAAGGAGAAGACUGCGGGUUCGAGGCCCGUACGGAACG | ≤ 0.5
6 | GUUCCGUUGGCGUAAUGGUAACGCGUCUUCCUCCUAACGAGAAGACUGCGGGUUCGAGUCCCGCACGGAACG | ≤ 0.5
7 | GUUCCGUUGGCGUAAUGGUAACGCGUCUUCCUGCUAAGGAGAACACUGCGGGUUCGAGUCCCGCACGGAACG | ≤ 0.5
8 | GUUCCGUUGGCGUAAUGGUAACGCGUCUUCCUCAUAAGGAGAAGACUGCGGGUUCGAGUCCCGUACGGAACG | 0.761
9 | GUUCCGUUGGCGUAAUGGUAACGCGUCUUCCUCCUAAGGAGAAGAGUGCGAGUUCGAGUCCCGUACGGAACG | 0.543
10 | GUUCCGUUGGCGUAAUGGUAACGCGUCUUCAUCCUAAGGAGAAGACUGCGGGUUCGAGUCCCGUAGUGAACG | ≤ 0.5
11 | GUUCCGUUGGCGUAAUGGUAACGCGUCUUCCUCCUAACGAGAAGUCUGCGGGUUCGAGCCCCGUACGGAACG | 0.592
12 | GUUCCGUUGGCGUAAUGGUAACGCGUCUUCAUCCUAACGAGAAGACUGCGGGUUCGAGUCCCGUACGGAACG | ≤ 0.5
13 | GUUCCGUUGGCGUAAUGGUAACGCGUCUUCCUGCUAAGGAGAAGACUGCGGGUUCGAGUCCCGUACGGUACG | ≤ 0.5
14 | GUUCCGUUGGCGUAAUGGUAACGCGUCUUCCUUCUAAGGAGCAGACUGCGGGUUCGAGUCCCGUACGGAACG | 0.774
15 | GUUCCGUUGGCGUAAUGGUAACGCGUCUUCCUCCUAAGGAGAAGACUGCGGGUUCGAGUCCAGUAUGGAACG | ≤ 0.5
16 | GUUCCGUUGGCGUAAUGGUAACGCGUCUUCCUGCUAAGGAGAAGACUGCGGAUUCGACUCCCGUACGGAGCG | ≤ 0.5
17 | GUUCCGUUGGCGUAAUGGUAACGCGUCUUCCUAUUAAGGAGAAGAGUGCGGGUUCGAGUCCCGUACGGAACG | ≤ 0.5
18 | GUUCCGUUGGCGUAAUGGUAACGCGUCUUCCUCGUAAGGAGAUGACUGCGGGUUCGAGUCCUGUUCGGCACG | ≤ 0.5
19 | GUUCCGUUGGCGUAAUGGUAACGCGUCUUCGUCCUAAAGAGAAGACUGCGAGUUCGACUCCCGUACGGAACG | ≤ 0.5

Row | Variant | yeast fitness
20 | GUUCCGUUGGCGUAAUGGUAACGCGUCUUCCUCCUAACAAGAAGACUGCGGGUUCGAGUCCCGUGAAGAACG | ≤ 0.5
21 | GUUCCGUUGGCGUAAUGGUAACGCGUCUUCCUCCUAAGGAGAAGACUGCGGGUUCGAGUCCUGUACGGACCG | 0.604
22 | GUUCCGUUGGCGUAAUGGUAACGCGUCUUCCUCUUAAGGAGAAGACUCCGGAUUCGAGUCCCGUACGGAACG | ≤ 0.5
23 | GUUCCGUUGGCGUAAUGGUAACGCGUCUUCCUCCUAAGGAGAAGACUGAGGGUUCGAGUCCCGCACGGAACG | 0.597
24 | GUUCCGUUGGCGUAAUGGUAACGCGUCUUCCUCCUAAGGACAAGACUGCGGGUUCGAGUCCCGUACGGAACG | 0.776
25 | GUUCCGUUGGCGUAAUGGUAACGCGUCUUCCUUCUAAGGGGAAGACAGCGGGUUCGAGUCCCGUACGGAACG | ≤ 0.5
26 | GUUCCGUUGGCGUAAUGGUAACGCGUCUUCUUCCUAAGGACAAGACUGCGGGUUCGAGUCCCGUACGGAACG | ≤ 0.5
27 | GUUCCGUUGGCGUAAUGGUAACGCGUCUUCCUCCUAAGGAGAACACUGCGGGUUCGAGUACCGUACGGAACG | ≤ 0.5
28 | GUUCCGUUGGCGUAAUGGUAACGCGUCUUCUUCCUAAGGAGAAGACUGCGGGUGCGAGUCCCGUUCAGAACG | 0.565
29 | GUUCCGUUGGCGUAAUGGUAACGCGUCUUCCUCCUAAGGAGAACACUGCGGGUUCGAGUCCCGUACGGAACG | 0.825
30 | GUUCCGUUGGCGUAAUGGUAACGCGUCUUCCUCCUAAGGAGAAGACUGGGGGUUCGAGUACCGUACGGAACG | ≤ 0.5
31 | GUUCCGUUGGCGUAAUGGUAACGCGUCUUCCUCCUAAGGAGAAGACUGCGGGUUGGAGUCCCGUACGCAACG | ≤ 0.5
32 | GUUCCGUUGGCGUAAUGGUAACGCGUCUUCCUCCUAAGGACAAGACUGCGGGUUCAAGUGCGGUACGGAACG | ≤ 0.5
33 | GUUCCGUUGGCGUAAUGGUAACGCGUCUUCCUCUUAAGGAAAAGACUGCGGGUUCGAGUCCCGUACAGAUCG | ≤ 0.5
34 | GUUCCGUUGGCGUAAUGGUAACGCGUCUUCCUACUAAGGAGAAGACUGCGGGUUCGAGUCCCGUACGGAACG | 0.7
35 | GUUCCGUUGGCGUAAUGGUAACGCGUCUUCCUGCUAAGGAGAAGACUGCGGGUUCGAGUCCCGUACGGAACG | 0.689
36 | GUUCCGUUGGCGUAAUGGUAACGCGUCUUCCUCCUAACGAGAAGACUGCGGGUUCGAGUCCCGUACGGAACG | 0.545
37 | GUUCCGUUGGCGUAAUGGUAACGCGUCUUCCUCCUAAAGAGAAGACUGCGGGUUCGAGUCCCGUACGGAACG | 0.733
